# STAT1 activator: increases IFN-gamma driven STAT1 reporter signal. activation (% of control), % at 5.5 µM. 200,000 tested, 2.6% active. NIH 3T3 STAT1-luciferase reporter, luminescence; 100% = IFN-gamma alone, no compound;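 active = activation above the screen-wide mean activation plus 3 SD, cut at about 130% in these data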
# Rad51 HR inh: Rad51 (human) homologous recombination inhibition; Q06609; hRad51 DNA strand exchange, fluorescence dequenching; inhibition, % at 10 µM; 200,000 tested, 0.085% active; AID 1385;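 active = inhibition above 40% at the single screening dose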
#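 System: human Rad51 nucleoprotein filaments preassembled on unlabelled ssDNA. Reagent: labelled 47-mer dsDNA for strand exchange. Schedule: 30-min compound preincubation and 15-min exchange, both room temperature. Measured by: FRET fluorescence dequenching, excitation 485 nm, emission 520 nm. Read-out: Fluorescence-based percent inhibition, control- and blank-normalised. Benchmarks: plate controls and plate blanks.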
# NF-kB neuron act: compounds increasing NF-kB expression in human neuronal cells. NF-kB reporter expression; stronger effect = higher value. fold change at 12.5 µM. 190,000 tested, 1.6% active. AID 1239; in the data active = fold change above about 3.3
# APP 5'UTR act: activates APP 5'UTR luciferase reporter. SH-SY5Y APP 5'UTR luciferase reporter, luminescence; zero percent = DMSO vehicle wells. AID 1276. activation, % at 2 µM. 190,000 tested, 1% active;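 active = activation above a set limit, based on mean plus 3 SD of controls, cut at about 140% in these data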
# FLuc inh counter: Photinus pyralis luciferase inhibition counter-screen; AID 1006; 200,000 tested, 1.5% active; ATPLite firefly luciferase biochemical luminescence, 10 min; P08659; inhibition, % at 10 µM;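 active = inhibition above about 50% when tested at 10 µM, limit read from the data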
# Target sequence (P08659 whole entry, looked up): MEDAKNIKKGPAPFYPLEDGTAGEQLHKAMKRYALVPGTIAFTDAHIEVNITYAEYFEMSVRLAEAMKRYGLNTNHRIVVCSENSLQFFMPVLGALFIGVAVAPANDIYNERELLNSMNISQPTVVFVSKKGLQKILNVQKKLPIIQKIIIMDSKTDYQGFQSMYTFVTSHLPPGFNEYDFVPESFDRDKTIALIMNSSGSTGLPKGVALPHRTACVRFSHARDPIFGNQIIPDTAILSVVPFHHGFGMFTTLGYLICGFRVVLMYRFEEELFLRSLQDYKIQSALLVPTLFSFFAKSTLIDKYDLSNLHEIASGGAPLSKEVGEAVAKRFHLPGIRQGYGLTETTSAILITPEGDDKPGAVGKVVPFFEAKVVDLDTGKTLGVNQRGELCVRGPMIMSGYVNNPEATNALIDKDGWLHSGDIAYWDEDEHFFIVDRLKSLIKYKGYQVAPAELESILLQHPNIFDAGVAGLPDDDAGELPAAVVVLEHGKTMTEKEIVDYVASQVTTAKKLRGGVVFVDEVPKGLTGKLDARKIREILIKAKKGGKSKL
# FLuc act counter: affects firefly luciferase, flagging false hits in luciferase stimulation screens | activation factor at 10 µM | 200,000 tested, under 10 active | P08659 | AID 1027 | ATPlite luciferase biochemical, luminescence, 10 min; 0 = ATP-free wells, 1 = DMSO control;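 active = luciferase activation factor, scaled between plate controls, of at least 2 with compound at 10 µM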
#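 Material: Luciferase/luciferin reagent mix; Doses: test compounds dosed from 2 mM stocks in 100% DMSO; Schedule: 10 min incubation after luciferase reagent addition, room temperature; Measured by: luminescence from luciferase reaction; Read-out: luminescence gain marking luciferase activators.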
# Hits are given with their value; i = inactive; nt = not tested or not shown. Only some compounds are listed: those with a hit (about 3.9% of all), similar ones and a draw of the others.
SMILES,STAT1 activator,Rad51 HR inh,NF-kB neuron act,APP 5'UTR act,FLuc inh counter,FLuc act counter
Cc1ccn2cc(-c3ccc4c(c3)NC(=O)CO4)nc2c1,i,i,i,i,82.7,i
O=C(NNC(=O)c1nn(-c2ccc(F)cc2)ccc1=O)c1ccccc1Cl,nt,i,nt,nt,nt,nt
Cc1cccc(NC(=O)c2cnc3sccn3c2=O)c1,i,nt,5.54,166.9,60.4,i
Cc1onc(-c2ccc(Cl)cc2Cl)c1-c1csc(N/N=C/c2ccccc2Cl)n1,nt,i,nt,nt,nt,nt
COc1ccccc1C(=O)Nc1ccc2c3c(cccc13)CC2,132,i,i,i,i,i
COC(=O)C(C(=O)OC)C(C[N+](=O)[O-])c1ccc(O)c(OC)c1 (centres undefined),i,nt,i,i,i,i
CC1CCN(c2nc3ccc(C(=O)N4CCN(Cc5ccccc5)CC4)cc3s2)CC1,130,i,i,i,i,i
O=C(Oc1ccc(OC(=O)C2CCC2)cc1)C1CCC1,i,i,i,i,i,i
CC1CCC/C(=C(\C#N)c2nc(-c3cc4ccccc4oc3=O)cs2)C1 (centres undefined),i,i,i,148.2,i,i
CS(=O)(=O)N1CCC(C(=O)NCc2ccc3c(c2)OCO3)CC1,i,nt,nt,i,i,i
Cc1ccc(-c2cc(-c3ccccc3[N+](=O)[O-])[nH]n2)c(O)c1,i,nt,4.01,i,i,i
COc1cc(/C=N/NS(=O)(=O)c2ccc3ccccc3c2)ccc1OCc1ccc(C(=O)O)cc1,nt,i,nt,nt,nt,nt
COc1ccc(Cl)cc1C(=O)NNC(=O)c1cccc([N+](=O)[O-])c1,i,i,i,i,i,i
CCOC(=O)c1sc(Nc2ccccc2)nc1C,i,nt,i,i,i,i
O=C(COC(=O)/C=C/c1cn(-c2ccccc2)nc1-c1ccc2c(c1)OCCO2)NC1CCS(=O)(=O)C1 (centres undefined),nt,i,nt,nt,nt,nt
Cc1ccc(C#N)c(SCC(=O)Nc2nccs2)n1,i,i,i,175,i,i
COc1ccc2c(c1)Cc1sc(NC(C)=O)nc1-2,146,i,i,i,i,i
O=C(Nc1nc2c(s1)CN(Cc1ccccc1)CC2)c1c(F)cccc1F,i,i,i,i,i,i
COC(=O)/C=C/c1ccsc1NC(C)=O,i,nt,i,i,i,i
C=CCOC(=O)/C(=C\c1cccc2ccccc12)NC(=O)c1ccccc1,136,i,i,i,i,i
Cn1cnnc1SCc1ccc(C(=O)N/N=C/c2cccs2)cc1,i,i,i,i,64.6,i
Cc1ccc(C)c(S(=O)(=O)NC(C)C(=O)Nc2ccc(-c3nc4ccccc4s3)cc2)c1 (centres undefined),131,i,i,i,i,i
COc1ccc(-c2ncnc(C(F)(F)F)c2-c2csc(C)n2)c(O)c1,nt,i,nt,nt,nt,nt
CCc1ccc(-c2ccc(SCc3ccccn3)nn2)cc1,140,i,i,i,i,i
Cc1cc(Oc2ccc(=O)n(C)n2)nc(=S)[nH]1,i,i,i,i,i,i
SMILES,STAT1 activator,Rad51 HR inh,NF-kB neuron act,APP 5'UTR act,FLuc inh counter,FLuc act counter
Cc1cc(=O)n2nc(-c3ccc(C(F)(F)F)cc3)sc2n1,129.3,i,i,i,i,i
CCN1/C(=C\C(=S)Nc2ccccc2)Sc2ccccc21,144,i,i,i,i,i
O=C(O)CN1C(=O)/C(=C/c2ccc(SCc3ccccc3)o2)SC1=S,i,i,i,i,i,i
Oc1ccc(O)c(Cc2nc3ccccc3[nH]2)c1,i,i,i,i,i,i
CC(=O)Nc1cccc(OCC(=O)Nc2sccc2C(N)=O)c1,nt,i,nt,nt,nt,nt
Cc1[nH]n(C(N)=S)c(=O)c1N=Nc1cc(-c2ccc(Br)cc2)[nH]n1,i,i,i,i,56,i
O=C(c1cccs1)N1CCC(c2ccccc2)C1 (centres undefined),135,i,i,i,i,i
CCOC(=O)c1cnc(-c2ccccc2)nc1N(C)C,i,i,i,i,i,i
O=C(O)c1[nH]nc2c1COc1ccccc1-2,i,i,i,i,i,i
O=C(Nc1ccccc1F)c1ccc(CSc2ncccn2)cc1,137.8,i,i,155.1,i,i
COc1cc(C(=O)OCC#N)ccc1OCc1c(C)noc1C,nt,i,nt,nt,nt,nt
O=C(Oc1ccc(Nc2ncnc3ccccc23)cc1)c1cccnc1,i,i,i,i,i,i
CCC(CC)c1nnc(NC(=O)C2COc3ccccc3O2)s1 (centres undefined),137,nt,i,i,i,i
COc1ccc(N=CC2=C(O)c3ccccc3C2=O)c(OC)c1,i,i,i,176.5,95.2,i
Cc1cc(C)nc(Nc2n[nH]c(-c3cccc4ccccc34)n2)n1,i,nt,i,i,i,i
CC1=CC(C)(C)N2C(=O)C3(C(C#N)=C(N)Oc4cc(O)ccc43)c3cccc1c32 (centres undefined),131,i,i,i,i,i
CC(CCCCC(=O)Nc1ccc(C(F)(F)F)cc1)NCCc1cnc[nH]1 (centres undefined),nt,i,nt,nt,i,i
CS(=O)(=O)N1N=C(c2cccs2)CC1c1ccco1 (centres undefined),i,i,i,i,i,i
N#C/C(=C(/O)COC(=O)CSc1ccc(Cl)cc1)c1nc2ccccc2[nH]1,i,i,3.9,i,i,i
C/C(=N\NC(=O)c1cc(C)oc1C)c1ccc2c(c1)OCO2,i,nt,i,i,i,i
CC(Sc1nnc(NC2CCCCC2)s1)C(=O)Nc1ccc2c(c1)C(=O)c1ccccc1C2=O (centres undefined),142.0,i,i,i,i,i
Cc1csc(SCC(=O)NC(=O)C2CCCCC2)n1,i,i,i,139.0,i,i
COc1ccc(Nc2nnc(SCC(=O)N3CC(=O)Nc4ccccc43)s2)cc1,i,nt,i,i,55,i
CC(=O)Oc1ccc(C(=O)Nc2cccc(-c3nnc(-c4ccco4)o3)c2)cc1,nt,i,nt,nt,nt,nt
COc1ccc(/C=N/NC(=O)c2ccc(Br)cc2)c(OC)c1,i,nt,i,i,i,i
SMILES,STAT1 activator,Rad51 HR inh,NF-kB neuron act,APP 5'UTR act,FLuc inh counter,FLuc act counter
Oc1csc(Cc2nc(-c3ccccc3F)cs2)n1,143.7,i,i,i,i,i
Nc1ccc2oc(-c3cccs3)nc2c1,149,i,i,i,i,i
N/C(CC(=O)NC1CCCCC1)=N\OCC(=O)Nc1ccc(Cl)c(Cl)c1,nt,i,nt,nt,nt,nt
COCCCn1nnnc1SCC(=O)Nc1ccc2c(c1)OCCO2,i,nt,i,i,i,i
COc1cccc(CN2CCNC(=O)C2CC(=O)NCc2cn3ccc(C)cc3n2)c1OC (centres undefined),nt,i,nt,nt,nt,nt
Cc1ccc(NC(=O)c2cccc(Cl)c2)nc1,i,i,i,i,i,i
O=C(c1ccccc1)c1cccc(NC(=O)c2ccco2)c1,129,i,i,i,i,i
CO/C(N)=C(\C#N)N=Cc1ccccc1Cl,i,i,i,i,i,i
O=C1CSC(=Nc2ccccc2Cl)N1,i,i,i,i,i,i
[O-]C1=N/[N+](=C/c2ccccc2Cl)CC1,i,i,i,i,i,i
CN(c1ccc(O)cc1)c1nc(-c2cccs2)cs1,141,nt,7,173,i,i
COc1ccc(-c2noc(CN(Cc3nccn3C)C(C)C)n2)cc1,nt,i,nt,nt,nt,nt
Cc1cc(C)c(C#N)c(SCc2nnc(-c3ccccc3[N+](=O)[O-])o2)n1,139.5,nt,i,212.9,i,i
